Laboratory results published in the RNAGym collection of RNA variant scans (doi:10.1126/science.aae0568).
Fewer inactive variants are shown than the library holds.

B1: tRNA (parent)
chain: GUUCCGUUGGCGUAAUGGUAACGCGUCUCCCUCCUAAGGAGAAGACUGCGGGUUCGAGUCCCGUACGGAACG

Variants of: B1
Experiment: yeast fitness relative to wild type (ratio to wild type); higher = fitter; tRNA-Arg(CCU), competitive growth, 37 C, YPD
In short: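 Variants of the tRNA-Arg(CCU) gene, chemically synthesised with a 3% per-site mutation rate at 69 sites, were placed at the native genomic locus in Saccharomyces cerevisiae. The pooled strains were competed in YPD at 37°C for 24 hours in six parallel replicates. Gene amplicons from the start population and from each end population were read by 100-nucleotide paired-end sequencing. Darwinian fitness relative to wild type came from changes in genotype frequencies; genotypes needed ≥ 100 starting reads, and estimates < 0.5 were set to 0.5.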

Q: Which yeast fitness does the source give for GUUCCGUUGGCGUAAUGGGAACGCGUCUCCCUCCUAAGGAGAAGACUGCGGGUUCGAGUCCUGUACGGAACG [U19G C62U] here?
A: 0.857

Q: With GUUCCGUUGGCGUAAUGGUAACGCGUCUCUCUCCUAAGGAGAAGACUGCGGGUUCGAGUGCCGUACGGAACG [C30U C60G] as the variant, how does the yeast fitness read?
A: 0.661

Q: With GUUCCGUUGGCGUAAUGGUAACGCGUCUCCGUGCUAAGGAGAAGACUGCGGGUUCGCGUCCCGUACGGAACG [C31G C33G A57C] as the variant, how does the yeast fitness read?
A: ≤ 0.5

Q: For GUUCCGUUGGCGUAAUGGUAACGCAUCUCGCUCCUAAGGAGAAGACUGCGGGUUCGACUCCCGUAAGGAACG [G25A C30G G58C C66A], which yeast fitness is on record?
A: ≤ 0.5

Q: Which yeast fitness does the source give for GUUCCGUUGGCGUAAUGGUAACGGGUCUCCCUCCUAAGGAGAAGACUGCAGGUUGGAGUCCCGUACGGAACG [C24G G50A C55G] here?
A: ≤ 0.5

Q: Which yeast fitness does the source give for GUUCCGUUGGCGUACUGGUAACGCGUCUCCCUCCUAAGGAGAAGCCUGCGGGUUCGAGUCCCGUACGGAACG [A15C A45C] here?
A: 0.587

Q: For GUUCCGUUGGAGUAAUGGUAACGCGUCUCCCUCCUAAGGAGAAGACUGCGAGUUCGAGUCCCGUACGGAACG [C11A G51A], which yeast fitness is on record?
A: 0.618

Q: With GUUCCGUUGGCGUAAUGGUAACGUGUCUCUCUCCUAAGGAGAAGACUGCGGGUUCGAGUACCGUACGGAACG [C24U C30U C60A] as the variant, how does the yeast fitness read?
A: 0.532

Q: Which yeast fitness does the source give for GUUCCGGUGGCGUAUUGGUAACGCGUCUCCCUCCUAAGGAGAAGCUUGCGGGUUCAAGUCCCGUACCGAACG [U7G A15U A45C C46U G56A G67C] here?
A: ≤ 0.5

Q: With GUUCCGUUGGCGUAAUGGUAACGCGUCUCUCUCCUAAGGAGAAAACUGCGGGUUCAAGUCCCGUACGGAACG [C30U G44A G56A] as the variant, how does the yeast fitness read?
A: ≤ 0.5

Q: With GUUCCGUUGGCGUAAUGGUAACGCGUCUCCCUCGUAAGGAACAGACUGCGGGUUCGAGUCCCGUACCGAACG [C34G G41A A42C G67C] as the variant, how does the yeast fitness read?
A: 0.597

Q: For GUUCCGUUGGCGUAAUGGUAACGCAUCUCCCUCGUAAGGAGAAGAUUGCGGGUACGAGUCCCGUACGGAACG [G25A C34G C46U U54A], which yeast fitness is on record?
A: ≤ 0.5

Q: Which yeast fitness does the source give for GUUCCGUUGGUGUAAUGGUAACGCGUCUCCCUUCUAAGGAGAAGACUGCGGGUUCGAGUCCCGUACGGAUCG [C11U C33U A70U] here?
A: 0.612

Q: For GUUCCGUUGGCGUAAUGGUAACGCGUCUCCCUCCUAAGGAGGAGACAGCGGGUUCGAGUCCCGUACGGAACG [A42G U47A], which yeast fitness is on record?
A: 0.785

Q: For GUUCCGUUGGCGUAAUGGUAACGCGUCUCCCUCCUAAGGAGAAGACUGGGGGUUCAAGUCCCGUACGGCACG [C49G G56A A69C], which yeast fitness is on record?
A: 0.73

Q: For GUUCCGUUGGCGUAAUGGUAACGCGUCUCCCUCUUAAGGAGAAGACUGCAGGUUCCAGUCCCGUACGGAACG [C34U G50A G56C], which yeast fitness is on record?
A: 0.662

Q: For GUUCCGUUGGCGGAAUGGUAACGCGUCUCCCUCCUAAGGAGAAGACUACGGGUUCGAGUCCCGUACGGAACG [U13G G48A], which yeast fitness is on record?
A: 0.986

Q: For GUUGCGUUGGCGUAAUGGUAAGGUGUCUCCCUCCUAAGGAAAAGACUGCGGGUUCGAGUCCCGUACUGAACG [C4G C22G C24U G41A G67U], which yeast fitness is on record?
A: ≤ 0.5

Q: For GUACCGUUGGCGUAAUGACAACGCGUGUCCCUCCUAAGGAGAAGACUGCGGGUUCGAGUCACGGACGGAACG [U3A G18A U19C C27G C61A U64G], which yeast fitness is on record?
A: ≤ 0.5

Q: For GUUCCGUUGGCGUAAAGGUAACGCGUCUCCCUCCUAAGGAGAAGACUGCGGGUUCGUGUCCCGUACGGUACG [U16A A57U A69U], which yeast fitness is on record?
A: 0.526

Q: For GUUCAGCUGGCGUAAUGGUAACGCGUCUCCCACCUAAGGAGAAGACUGCGGCUUUGAGUCCCGUAUGGAACG [C5A U7C U32A G52C C55U C66U], which yeast fitness is on record?
A: ≤ 0.5

Q: For GUGCCGUCGGCGUAAUGGUAACGCGUCUCCCUCCUAAGGAGAAGACUGCGGGUUCGAGUCCCGUACGGAACG [U3G U8C], which yeast fitness is on record?
A: 0.681

Q: For GUUCCGAUGGCGUAAUGGUAACGCGUCUCCCUCCUAAGGAGAAGACUGCGGGUUCGAGUCCAGUACGGGGCG [U7A C62A A69G A70G], which yeast fitness is on record?
A: ≤ 0.5

Q: Which yeast fitness does the source give for GUUCCGUUGGCGUCAUGGUAACGCGUCUCCCUCCUAAGGUGACGACUGCGGGUUCGAGUCCCGUACGGAACG [A14C A40U A43C] here?
A: 0.564

Q: For GUUCCGUUGGCGUCAUGGUAACGUGUCUCCUUCCUAAGGAGAAGACUGCGGGCUCGAGUCGCGUACGGAACG [A14C C24U C31U U53C C61G], which yeast fitness is on record?
A: ≤ 0.5

Q: Which yeast fitness does the source give for GUUCCGUUGGCGUAAUGGUAACGCGUCUCGCUCCUAAGGAGAAAACUACGGGUUCGAAUCCCGUACGGAACG [C30G G44A G48A G58A] here?
A: ≤ 0.5

Q: Which yeast fitness does the source give for GUUCCGUUGGCGUAAUGGUAACGCGUCUCCCUCCUAUCGAGAAGACUGCGGGUUCGAGUCCCAUACGGAACG [A37U G38C G63A] here?
A: ≤ 0.5

Q: With GUUCCGUUGGCGUAAUGGUAUCGCGUCUCCCUCCUAAGGACACGACUGAGGGUUCGAGUCCUGUACGGAACG [A21U G41C A43C C49A C62U] as the variant, how does the yeast fitness read?
A: ≤ 0.5

Q: For GUUCCGUUGGCGUAACGGUAACGCGUCCCCCUCCUAAGGAGAAGACUGCGGCUUCGAGUCCCGUACGGAACG [U16C U28C G52C], which yeast fitness is on record?
A: ≤ 0.5

Q: Which yeast fitness does the source give for GUCCCGUUGGCGUAAUGGUAACGCAUCUCCCUCCUAAGGAGAAGGCUGCGGGUUCGAGUCCCGUACGGAACG [U3C G25A A45G] here?
A: 0.59

Q: Which yeast fitness does the source give for GUUCCGUUGGCGUAAUGGUAACGGGUCUCCCUCCUCAGGAGAAGACUGCGGGUUCGCGUCCCGUACGGUCCG [C24G A36C A57C A69U A70C] here?
A: ≤ 0.5

Q: For GUUCCGUUGGCGUAAUGGUAACGCGUCACCCUCCUAUGGAGAAGACUGCGGGUUCGAGUCCCGUACGGCACG [U28A A37U A69C], which yeast fitness is on record?
A: ≤ 0.5

Q: For GGUCCGUUGGCGUAAUGGUAACGCGUAUCCCUCGUAAGGAGAAGACUGCGGGUUCGAGUCCCGUGCGGAACG [U2G C27A C34G A65G], which yeast fitness is on record?
A: ≤ 0.5

Q: For GUUCCGUUGGCGUAAUGAUAACGCGUCUCCCUCCUAAGGAGAAGACUGCGGGUUCGAGUCCGGUACGUAACG [G18A C62G G68U], which yeast fitness is on record?
A: ≤ 0.5

Q: With GUUCCGUUCGCGUAUCGGUAACGCGUCUCCCUCCUUAGGAGAAGACUGCGGGUUCGAGUCCCGUACGGCACG [G9C A15U U16C A36U A69C] as the variant, how does the yeast fitness read?
A: ≤ 0.5

Q: With GUUCCGUUGGCGUAAUGCUAAAGCGUCUUCCUCCUAAGGAGAAGCCUGCGGGUUCGAGUCCCGUACGGAACG [G18C C22A C29U A45C] as the variant, how does the yeast fitness read?
A: ≤ 0.5

Q: Which yeast fitness does the source give for GUUCCGUUGGCGUAAUGGUAACGCGUCUCCCUCCUCAGGAGAAGACUGCGGGUUCGAGUCUCGUACGGAACG [A36C C61U] here?
A: 0.581
